Only some compounds are listed: those with a hit (about 2.2% of all), similar ones and a draw of the others.
Env fusion inh: HIV envelope-mediated fusion inhibition; inhibition, % at 12.3 µM; 360,000 compounds, 1.1% hits; HeLa-JRFL Env/CEM21 cell fusion, luciferase;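 active = mean replicate inhibition score of at least 50 and every replicate individually at or above 50; inconclusive = only one of the two criteria met; inactive = mean below 50 and not all replicates reaching 50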;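 also: 0% = plate neutral controls and 100% = maraviroc near 300 nM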
FN deposit inh: fibronectin deposition inhibition; AH1F fibroblasts, Alexa488-fibronectin deposition fluorescence, overnight; inhibition, % at 12.6 µM; 350,000 compounds, 0.086% hits; AID 743247;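 active = mean inhibition across replicates of 30% or more, regardless of how many single replicates reach that level; inconclusive = mean under 30% yet at least half of replicates reach 30%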;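 also: positive control wells lacked labelled fibronectin entirely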
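Assay system: AH1F fibroblast monolayer, labelled fibronectin deposition. Amount: 10000 cells per well. Also added: labelled fibronectin 24 nM. Compound: single-point pinned compound. Incubation: cell attachment 1 h, compound and FN exposure overnight. Detection: fluorescence after three HBSS washes, excitation 485 nm, emission 525 nm. Read-out: inhibition of fibronectin deposition signal.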
ERp5 block: ERp5 (human) disulfide isomerase inhibition; ERp5 insulin aggregation, absorbance 650 nm, 90 min; inhibition, % at 9.99 µM; 350,000 compounds, 0.05% hits;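 active = mean replicate inhibition above about 25%, with every replicate also reaching it, limit read from the data, passing the limit was not always enough; inconclusive = only one of those two criteria met; inactive = neither criterion met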
PDI inh: PDI (human) enzyme inhibition. PDI insulin aggregation turbidity, A650, 90 min. inhibition, % at 10 µM. 350,000 compounds, 0.052% hits;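 active = mean inhibition across replicates of 30% or more, whatever share of single replicates reach that level; inconclusive = mean inhibition below 30% while every single replicate reaches 30%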
Target sequence (P07237 whole entry, looked up): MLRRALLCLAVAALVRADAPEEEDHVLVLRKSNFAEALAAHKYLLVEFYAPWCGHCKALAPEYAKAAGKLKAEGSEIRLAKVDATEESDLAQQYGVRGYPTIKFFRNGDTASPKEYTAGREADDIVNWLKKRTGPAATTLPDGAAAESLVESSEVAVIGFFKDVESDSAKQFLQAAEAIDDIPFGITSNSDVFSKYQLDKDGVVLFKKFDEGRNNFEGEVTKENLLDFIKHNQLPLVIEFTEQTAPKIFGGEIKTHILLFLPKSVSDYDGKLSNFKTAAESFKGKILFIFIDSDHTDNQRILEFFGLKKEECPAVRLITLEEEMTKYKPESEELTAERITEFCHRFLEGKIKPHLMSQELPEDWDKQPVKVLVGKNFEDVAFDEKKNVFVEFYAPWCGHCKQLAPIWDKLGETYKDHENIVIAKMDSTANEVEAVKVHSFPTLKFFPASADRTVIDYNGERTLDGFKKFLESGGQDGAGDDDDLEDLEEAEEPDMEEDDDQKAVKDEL
rRNA inh HTS: inhibits bacterial ribosomal RNA function over humanized ribosomes | E. coli WT GFP vs humanized-ribosome RFP mutants, fluorescence, 24 h; active compounds read low; DMSO median 0, no signal -100 | 350,000 compounds, 1.6% hits | AID 720706 | GFP signal change (wild-type ribosome), % (concentration not given with the values);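 active = significant combined selectivity score with lowered wild-type GFP, culture density cut under 30%, mutant RFP and density less affected; inactive = any of these conditions unmet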
PvdQ acylase: P. aeruginosa PvdQ acylase inhibition. 340,000 compounds, 0.063% hits. inhibition, % at 10 µM. purified PvdQ acylase, fluorescence plate reader; in the data active = inhibition above about 30%, passing the limit was not always enough; inconclusive = no clear call, values can overlap the other calls;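 also: 0% = vehicle neutral wells and 100% = reference inhibitor wells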
Starred values were filed as active, the others as inactive; ? = inconclusive; . = no result given; ! = not confirmed by another sample; [ ] = another dose, or the depositor's remark.

SMILES	Env fusion inh	FN deposit inh	ERp5 block	PDI inh	rRNA inh HTS	PvdQ acylase
COc1ccccc1CNc1ccc(Br)cn1	-31	-14	2	-7	-29*	8
COc1cccc(C#Cc2ccc3c(c2)[C@H]2[C@H](CCN2C(C)=O)[C@H](CO)N3)c1	.	23	4	.	-3	.
CC(C)(C)c1cc(NC(=O)c2ccco2)no1	-147	.	28*	8	13	-4
CCOC(=O)c1c(NC(=O)Cc2cccs2)sc(C(=O)NC2CCCC2)c1C	-67	3	.	-5	.	-13
CCN1C(=O)[C@H]2[C@@H](c3ccc(C(F)(F)F)cc3)N[C@]3(CCCN(Cc4ccccc4)C3=O)[C@H]2C1=O	78*	4	-2	-19	.	.
O=C(Nc1ccccc1)N1CC(=O)N2[C@H](CO)[C@H](c3ccc(C#CC4CCCC4)cc3)[C@H]2C1	.	-24	-4	.	-20	.
CC(C)NC(=O)Nc1ccc2c(c1)C(=O)N(C)C[C@@H](C)[C@H](CN(C)C)O2	.	-7	.	.	2	.
C[C@@H]1CCCCO[C@@H](CN(C)C(=O)Cc2ccccc2)[C@H](C)CN([C@H](C)CO)C(=O)c2cc(NS(=O)(=O)c3ccccc3)ccc2O1	-31[16.7 µM]	-8	1	.	-4	.
COc1ccc2c3c([nH]c2c1)[C@H](CO)N(S(C)(=O)=O)CC31CN(C(=O)c2cccnc2)C1	.	.	5	.	1	.
C[C@H](CO)N1C[C@H](C)[C@@H](CN(C)S(=O)(=O)c2ccc(Cl)cc2)Oc2ccc(NC(=O)CCCN(C)C)cc2C1=O	.	.	3	.	6	.
COC(=O)c1ccc2nc(Nc3nc4ccc(F)cc4s3)sc2c1	57*	-6	3	8	-1	0
Fc1cccc(-c2cc3nc4c(c(NCc5ccco5)n3n2)CCCC4)c1	.	.	0	-1	-32*	-7
CCCCCCCNC(=O)c1ccc(N2CCC3(CC2)OCCO3)c([N+](=O)[O-])c1	13	2	1	-11	-26*	15
CCN(CCO)c1ccc(N=Nc2cc(C)[nH]n2)cc1	40	-4	6	-1	-21*	2
O=C(NN1C(=O)C2C3C=CC(C4CC34)C2C1=O)c1cccc(Br)c1 (configuration not stated)	18	6	8	-8	-25*	13
Cc1cc(C(=O)CSc2nnc(-c3ccccc3)n2-c2ccccc2)c(C)n1-c1ncn[nH]1	-116	-6	.	-2	.	11
CO[C@@H]1CN(C)C(=O)c2cc(NC(C)=O)ccc2OC[C@H](C)N(C(=O)c2cnccn2)C[C@@H]1C	?	5	1	.	1	.
Cc1noc(C)c1NC(=O)N(C)C[C@@H]1OCCCC[C@H](C)Oc2ccc(NS(=O)(=O)c3ccc(F)cc3)cc2C(=O)N([C@@H](C)CO)C[C@H]1C	10[16.7 µM]	-4	-3	.	-6	.
CCCNC(=O)Nc1ccc2c(c1)OC[C@H](C)N(Cc1ccncc1)C[C@H](C)[C@H](OC)CN(C)C2=O	4[16.7 µM]	7	12	.	-2	.
Cc1noc(C)c1S(=O)(=O)N(C)C[C@H]1Oc2ccc(NC(=O)Nc3ccccc3)cc2CC(=O)N([C@H](C)CO)C[C@H]1C	69*[16.7 µM]	12	.	.	2	.
Cc1nn(C)cc1NC(=O)C[C@@H]1CC[C@H]2[C@@H](COc3ccc(NC(=O)Nc4cccc(Cl)c4)cc3C(=O)N2C)O1	.	18	-1	.	-6	.
N#C/C(=C\c1ccncc1)c1nc2ccccc2o1	-14	1	1	2	2	.
COc1ccc(C(=O)NCC(=O)N2CCN(c3ncccn3)CC2)cc1OC	7	3	1	-4	4	-16
Cn1cc(CN2CCCC(CNC(=O)c3ccc4c(c3)OCO4)C2)c2ccccc21 (configuration not stated)	56*	3	1	9	11	-24
Cc1ccc(S(=O)(=O)NCCNc2ccc([N+](=O)[O-])cc2)cc1	0	.	6	3	-27*	-8
SMILES	Env fusion inh	FN deposit inh	ERp5 block	PDI inh	rRNA inh HTS	PvdQ acylase
CC(C)C[C@H]1CNC(=O)C(=O)N1C[C@@H]1CCCN1C[C@H](CC(C)C)N1C[C@H](Cc2ccccc2)N(CCc2ccccc2)C(=O)C1=O	-62	-6	-5	.	-1	.
Cc1ccc(NC(=O)COc2ccccc2)c(NC(=O)c2ccco2)c1	-25	.	30*	10	-9	-5
CCCC#Cc1cnc2c(c1)C(=O)N([C@H](C)CO)C[C@@H](C)[C@H](CN(C)C(=O)CN1CCOCC1)O2	-12[16.7 µM]	-7	2	.	8	.
C[C@H](CO)N1C[C@H](C)[C@@H](CN(C)C(=O)NC2CCCCC2)Oc2c(cccc2N(C)C)C1=O	85*!	-7	2	3	1	-3
COc1cccc(S(=O)(=O)Nc2ccc3c(c2)[C@@H]2C[C@@H](CC(=O)NCc4ccc(Cl)cc4)O[C@@H](CO)[C@@H]2O3)c1	-21[16.7 µM]	-3	-1	.	-32	.
O=C([C@@H]1[C@@H](CO)[C@@H]2Cn3c(ccc(C4=CCCCC4)c3=O)[C@H]1N2)N1CCCCC1	.	.	-3	.	0	.
Cc1ccccc1CN(C)C[C@H]1OCc2cnnn2CCCC(=O)N([C@@H](C)CO)C[C@H]1C	-7[16.7 µM]	-11	3	.	-2	.
CC(C)NC(=O)Nc1ccc2c(c1)C(=O)N([C@H](C)CO)C[C@@H](C)[C@H](CN(C)Cc1ccc(Cl)c(Cl)c1)OCCCC[C@@H](C)O2	8[16.7 µM]	4	0	.	2	.
Cc1cccc(NC(=S)NCCSc2ccc(Cl)cc2)c1	-4	-17	2	-9	-37*	1
O=C(NC(=O)c1ccccc1F)OCc1ccc(Cl)cc1Cl	-24	0	-3	12	-40*	-15
N#C/C(=C/c1ccc(Sc2nc3ccccc3[nH]2)o1)c1ccccc1F	73*	.	.	-11	.	9
O=C(Nc1ccc(F)cc1)Nc1ccc2c(c1)[C@@H]1C[C@@H](CC(=O)N3CCOCC3)O[C@@H](CO)[C@@H]1O2	7[16.7 µM]	3	-7	.	-4	.
CC1Cc2ccccc2N1C(=O)COC(=O)c1ccc(O)cc1 (configuration not stated)	16	-3	-1	-1	-5	26
CCn1c(COc2ccc(C)cc2)nnc1SCC(=O)Nc1cc(OC)ccc1OC	58*	.	.	2	.	-12
COCCN(C(=O)COC(=O)C12CC3CC(CC(Cl)(C3)C1)C2)c1c(N)n(Cc2ccccc2)c(=O)[nH]c1=O	68*	4	1	11	2	7
C[C@H]1CCCCO[C@H](CN(C)S(C)(=O)=O)[C@@H](C)CN([C@@H](C)CO)C(=O)c2cc(NS(C)(=O)=O)ccc2O1	-11[16.7 µM]	.	.	.	-3	.
